Test results taken from ChEMBL document CHEMBL4177755, “Combating Drug-Resistant Fungi with Novel Imperfectly Amphipathic Palindromic Peptides” (J Med Chem, 2018).
Values after ≈ are worked out from the molar mass of the structure shown.

Assays:
Candida albicans [1] = assay: Antifungal activity against fluconazole-resistant Candida albicans 56452 after 48 hrs by broth microdilution method; type: functional; settings: Candida albicans, 56452, 48 h
Summary of the method: (§1)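 Modified CLSI M27-A2 broth microdilution. Yeast at (0.5−1) × 10^3 CFU/mL in MOPS-buffered RPMI 1640 was mixed 1:1 with peptide serially diluted in 0.2% BSA and incubated 48 h at 28 °C. Absorbance was read at 492 nm; MIC is the lowest concentration inhibiting 95% of growth. Triplicate, three biological replicates.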

Staphylococcus aureus [2] = assay: Bactericidal activity against Staphylococcus aureus ATCC 29213; type: functional; settings: read-out: MBC99.9
Summary of the method: (§2)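 Wells from the 24 h, 37 °C MHB microdilution plates (bacteria at a final (0.5−1) × 10^5 CFU/mL; peptide diluted in 0.2% BSA) were plated on agar and incubated overnight. MBC is the lowest concentration killing >99.9% of cells. Each test was reproduced at least 3 times.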

Escherichia coli [3] = assay: Antibacterial activity against Escherichia coli ATCC 25922 after 24 hrs; type: functional; settings: ATCC 25922, 24 h
Summary of the method: (§3)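 Broth microdilution. Mid-log bacteria in MHB at a final (0.5−1) × 10^5 CFU/mL were mixed with equal volumes of peptide serially diluted in 0.2% BSA. Plates were incubated 24 h at 37 °C and read at A492. MIC is the lowest concentration inhibiting 95% of growth. Each test was repeated at least 3 times.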

Candida tropicalis [4] = assay: Antifungal activity against Candida tropicalis cgmcc 2.1975 after 48 hrs by broth microdilution method; type: functional; settings: cgmcc 2.1975, 48 h
Summary of the method: (§4)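 Modified CLSI M27-A2 broth microdilution. Yeast were suspended in MOPS-buffered RPMI 1640 at a final (0.5−1) × 10^3 CFU/mL and mixed 1:1 with peptide serially diluted in 0.2% BSA. Plates were incubated 48 h at 28 °C and read at A492. MIC is the lowest concentration giving 95% inhibition. Run in triplicate with three biological replicates.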

Candida albicans [5] = assay: Fungicidal activity against fluconazole-resistant Candida albicans 17546 after 96 hrs; type: functional; settings: Candida albicans, 17546, 96 h; read-out: MFC99.9
Summary of the method: (§5)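 After the 48 h, 28 °C broth microdilution in MOPS-buffered RPMI 1640 (inoculum (0.5−1) × 10^3 CFU/mL), 50 μL from each well was plated on YM agar for a further 48 h at 28 °C. MFC is the lowest concentration killing at least 99.9% of cells. Triplicate, three biological replicates.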

Salmonella typhimurium = assay: Bactericidal activity against Salmonella typhimurium ATCC 14028; type: functional, Salmonella enterica subsp. enterica serovar Typhimurium; settings: Salmonella enterica, read-out: MBC99.9; summary of the method: as §2
[6] = Bactericidal activity against Salmonella pullorum ATCC 7913; type: functional, Salmonella enterica subsp. enterica serovar Pullorum; settings: Salmonella enterica, read-out: MBC99.9; summary of the method: as §2
Candida albicans [7] = assay: Fungicidal activity against Candida albicans SP3903 after 96 hrs; type: functional; settings: SP3903, 96 h, read-out: MFC99.9; summary of the method: as §5
Candida albicans [8] = assay: Fungicidal activity against Candida albicans isolated from alveolar fluid after 96 hrs; type: functional; settings: read-out: MFC99.9; summary of the method: as §5
Candida albicans [9] = assay: Antifungal activity against Candida albicans cgmcc 2.2086 in presence of CaCl2 by broth dilution method; type: functional
Candida parapsilosis [10] = assay: Fungicidal activity against Candida parapsilosis cgmcc 2.3989 after 96 hrs; type: functional; settings: Lodderomyces parapsilosis, cgmcc 2.3989, 96 h; read-out: MFC99.9
Summary of the method: (§6)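 Wells from the 48 h, 28 °C RPMI 1640/MOPS microdilution plates were plated on YM agar and incubated a further 48 h at 28 °C. MFC is the lowest concentration killing at least 99.9% of cells. Run in triplicate with three biological replicates.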

Candida albicans [11] = assay: Antifungal activity against Candida albicans cgmcc 2.2086 in presence of ZnCl2 by broth dilution method; type: functional
Candida albicans [12] = assay: Antifungal activity against Candida albicans 14936 after 48 hrs by broth microdilution method; type: functional; settings: Candida albicans, 14936, 48 h; summary of the method: as §1
Pichia kudriavzevii = assay: Antifungal activity against Candida krusei cgmcc 2.1857 after 48 hrs by broth microdilution method; type: functional; settings: cgmcc 2.1857, 48 h; summary of the method: as §4
Staphylococcus aureus [13] = assay: Antibacterial activity against Staphylococcus aureus ATCC 29213 after 24 hrs; type: functional; settings: ATCC 29213, 24 h
Summary of the method: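 Modified NCCLS broth microdilution. Mid-log bacteria at (0.5−1) × 10^5 CFU/mL in MHB were mixed 1:1 with peptide serially diluted in 0.2% BSA and incubated 24 h at 37 °C. Absorbance was read at 492 nm; MIC is the lowest concentration inhibiting 95% of growth. At least 3 repeats.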

Candida albicans [14] = assay: Fungicidal activity against Candida albicans SP3876 after 96 hrs; type: functional; settings: SP3876, 96 h, read-out: MFC99.9; summary of the method: as §5
Candida albicans [15] = assay: Fungicidal activity against Candida albicans SP3902 after 96 hrs; type: functional; settings: SP3902, 96 h, read-out: MFC99.9; summary of the method: as §5
Candida albicans [16] = assay: Fungicidal activity against fluconazole-resistant Candida albicans 56452 after 96 hrs; type: functional; settings: Candida albicans, 56452, 96 h; read-out: MFC99.9; summary of the method: as §5
Candida albicans [17] = assay: Antifungal activity against Candida albicans cgmcc 2.2086 in presence of NH4Cl by broth dilution method; type: functional
Escherichia coli [18] = assay: Antibacterial activity against Escherichia coli 1005 after 24 hrs; type: functional; settings: Escherichia coli, 1005, 24 h; summary of the method: as §3
Candida albicans [19] = assay: Fungicidal activity against Candida albicans SP3931 after 96 hrs; type: functional; settings: SP3931, 96 h, read-out: MFC99.9; summary of the method: as §5
Candida tropicalis [20] = assay: Fungicidal activity against Candida tropicalis cgmcc 2.1975 after 96 hrs; type: functional; settings: cgmcc 2.1975, 96 h, read-out: MFC99.9; summary of the method: as §6
Candida albicans [21] = assay: Fungicidal activity against fluconazole-resistant Candida albicans 56214 after 96 hrs; type: functional; settings: Candida albicans, 56214, 96 h; read-out: MFC99.9; summary of the method: as §5
Candida parapsilosis [22] = assay: Antifungal activity against Candida parapsilosis cgmcc 2.3989 after 48 hrs by broth microdilution method; type: functional; settings: Lodderomyces parapsilosis, cgmcc 2.3989, 48 h; summary of the method: as §4
Candida albicans [23] = assay: Antifungal activity against Candida albicans cgmcc 2.2086 in presence of NaCl by broth dilution method; type: functional
Candida albicans [24] = assay: Fungicidal activity against Candida albicans 14936 after 96 hrs; type: functional; settings: Candida albicans, 14936, 96 h; read-out: MFC99.9; summary of the method: as §5
Candida albicans [25] = assay: Antifungal activity against Candida albicans isolated from alveolar fluid after 48 hrs by broth microdilution method; type: functional; summary of the method: as §1

For `CC[C@H](C)[C@H](NC(=O)CN)C(=O)NCC(=O)N[C@@H](C)C(=O)N[C@H](C(=O)N[C@@H](CC(C)C)C(=O)N[C@@H](CCCCN)C(=O)N[C@H](C(=O)N[C@@H](CC(C)C)C(=O)N[C@H](C(=O)N[C@H](C(=O)NCC(=O)N[C@@H](CC(C)C)C(=O)N1CCC[C@H]1C(=O)N[C@@H](C)C(=O)N[C@@H](CC(C)C)C(=O)N[C@H](C(=O)N[C@@H](CO)C(=O)N[C@@H](Cc1c[nH]c2ccccc12)C(=O)N[C@H](C(=O)N[C@@H](CCCCN)C(=O)N[C@@H](CCCNC(=N)N)C(=O)N[C@@H](CCCCN)C(=O)N[C@@H](CCCNC(=N)N)C(=O)N[C@@H](CCC(N)=O)C(=O)N[C@@H](CCC(N)=O)C(N)=O)[C@@H](C)CC)[C@@H](C)CC)[C@@H](C)O)[C@@H](C)O)C(C)C)C(C)C` [MELITTIN], the MIC95 (Candida albicans [1]) was 8 µM (≈ 22.8 µg/mL), the MBC (Staphylococcus aureus [2]) was 8 µM (≈ 22.8 µg/mL) and the MIC95 (Escherichia coli [3]) was 2 µM (≈ 5.69 µg/mL). For the same molecule, the MIC95 (Candida tropicalis [4]) was 4 µM (≈ 11.4 µg/mL), the MFC (Candida albicans [5]) was 8 µM (≈ 22.8 µg/mL) and the MBC (Salmonella typhimurium) was 2 µM (≈ 5.69 µg/mL). The MBC [6] was 2 µM (≈ 5.69 µg/mL), the MFC (Candida albicans [7]) was 4 µM (≈ 11.4 µg/mL) and the MFC (Candida albicans [8]) was 4 µM (≈ 11.4 µg/mL). The MIC (Candida albicans [9]) was 8 µM, the MFC (Candida parapsilosis [10]) was 2 µM (≈ 5.69 µg/mL) and the MIC (Candida albicans [11]) was 4 µM. It also gave an MIC95 (Candida albicans [12]) of 4 µM (≈ 11.4 µg/mL), an MIC95 (Pichia kudriavzevii) of 2 µM (≈ 5.69 µg/mL) and an MIC95 (Staphylococcus aureus [13]) of 8 µM (≈ 22.8 µg/mL). It also gave an MFC (Candida albicans [14]) of 4 µM (≈ 11.4 µg/mL), an MFC (Candida albicans [15]) of 2 µM (≈ 5.69 µg/mL) and an MFC (Candida albicans [16]) of 8 µM (≈ 22.8 µg/mL). For the same molecule, the MIC (Candida albicans [17]) was 4 µM, the MIC95 (Escherichia coli [18]) was 2 µM (≈ 5.69 µg/mL) and the MFC (Candida albicans [19]) was 8 µM (≈ 22.8 µg/mL). For the same molecule, the MFC (Candida tropicalis [20]) was 8 µM (≈ 22.8 µg/mL), the MFC (Candida albicans [21]) was 4 µM (≈ 11.4 µg/mL) and the MIC95 (Candida parapsilosis [22]) was 2 µM (≈ 5.69 µg/mL). It also gave an MIC (Candida albicans [23]) of 8 µM, an MFC (Candida albicans [24]) of 8 µM (≈ 22.8 µg/mL) and an MIC95 (Candida albicans [25]) of 4 µM (≈ 11.4 µg/mL).
